High-throughput results (PubChem)
Shown are actives, neighbours in structure and some others; about 2.2% of the full set was active somewhere.
FXIIa inh: blocks human coagulation factor XIIa protease activity; inhibition, % at 5 µM; P00748; 220,000 compounds, 0.3% hits; purified FXIIa, Boc-QGR-AMC fluorogenic substrate, 2 h; AID 800; in the data active = inhibition above about 40%;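 note: 0% = enzyme with no compound and 100% = blank without enzyme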
Wee1 degr inh: blocks degradation of human Wee1 kinase; AID 1321; HeLa Luc-Wee1K328M stability, luciferase luminescence; 100% = proteasome inhibitor MG132 effect; 220,000 compounds, 1.2% hits; reporter increase, % at 5 µM;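 active = activation above the mean of all tested compounds plus 3 SD, set per screening run, cut at about 8.8% in these data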;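 note: cells exposed to compound for 20 h before luminescence read; 0% = DMSO alone and 100% = MG132 at 30 µM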
FXIa inh 1536: inhibitors of human coagulation factor XIa. purified FXIa, Boc-Glu-Ala-Arg-AMC fluorogenic substrate. inhibition, % at 5 µM. 220,000 compounds, 0.14% hits;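 active = inhibition of at least 40%; inactive = inhibition below 40%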;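 note: fluorescence of freed AMC excited at 355 nm; 0% = enzyme without compound and 100% = no enzyme blank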
KLK5 inh: blocks human kallikrein 5 protease activity; recombinant hK5, fluorogenic AMC substrate cleavage; 210,000 compounds, 0.59% hits; Q9Y337; inhibition, % at 5 µM;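 active = inhibition of 40% or more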;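 note: 0% = enzyme controls without compound and 100% = no-enzyme blanks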
Target sequence (Q9Y337 67-293 limits assumed): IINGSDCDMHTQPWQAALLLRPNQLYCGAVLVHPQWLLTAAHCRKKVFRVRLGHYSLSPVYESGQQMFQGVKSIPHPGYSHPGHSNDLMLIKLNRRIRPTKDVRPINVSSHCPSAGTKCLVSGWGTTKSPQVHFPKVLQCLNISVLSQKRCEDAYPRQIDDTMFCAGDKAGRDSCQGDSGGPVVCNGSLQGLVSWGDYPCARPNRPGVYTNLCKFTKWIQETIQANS
Thrombin inh: blocks human thrombin protease activity; inhibition, % at 5 µM; 220,000 compounds, 0.26% hits; P00734; alpha-thrombin, Boc-VPR-AMC fluorogenic substrate cleavage; AID 1046;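 active = inhibition at or above 40%; inactive = inhibition below 40%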;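 note: 0% = enzyme with no compound and 100% = wells without enzyme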
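System – human alpha-thrombin · Medium – pH 7.5 Tris (50 mM) with NaCl 150 mM, Tween 20 0.05% · Compound – single-point dosing at 5 µM, 0.2% DMSO · Incubation – enzyme reaction carried out at room temperature · Technique – fluorescence of released AMC, ex 355 nm, em 460 nm · Read-out basis – % inhibition of thrombin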
Wee1 stab conf: confirmation of human Wee1 degradation inhibitors; shares compounds with Wee1 degr inh; HeLa Luc-Wee1K328M degradation, luminescence; vehicle 0%, proteasome-blocked wells 100%; activation, % at 5 µM; 1,100 compounds, 4% hits; in the data active = activation above about 8.9%
Starred values were filed as active, the others as inactive; x = no result shown.

SMILES	FXIIa inh	Wee1 degr inh	FXIa inh 1536	KLK5 inh	Thrombin inh	Wee1 stab conf
COc1ccc(OC)c(CNC(=O)CCN2C(=O)COc3ccccc32)c1	16.2	0.2	5.0	-0.8	-3.4	x
O=C(NC1CCCCC1)NC1CC2CCC(C1)N2C(=O)NC1CCCCC1 (stereo not given)	-5.2	15.4*	-14.9	-11.0	-3.4	-0.8
c1ccc(C(c2ccccc2)N2CCN(c3nc4ccccc4n4cnnc34)CC2)cc1	13.6	11.1*	-0.1	-6.9	3.7	1.1
C=CCNC(=S)Nc1c(N)n(C)c(=O)n(C)c1=O	9.5	0.7	6.4	-0.6	-0.4	x
O=C(NCc1cccs1)C1CCC(CNS(=O)(=O)c2ccccc2)CC1 (stereo not given)	8.4	12.1*	-5.7	0.0	-13.3	1.3
Cc1ccc(S(=O)OCC(=O)Nc2cc(Cl)ccc2N2CCOCC2)cc1 (stereo not given)	11.8	16.1*	1.3	-4.0	0.0	2.8
COc1ccc(OC)c(S(=O)(=O)N2CCC(C(=O)Nc3cccc(C)c3)CC2)c1	-6.3	11.0*	-0.9	-11.5	-5.2	2.0
Cc1ccc(NC(=O)c2cccc(F)c2)cc1S(=O)(=O)N1CCCCCC1	x	14.1*	2.5	1.0	-2.7	0.3
O=[N+]([O-])c1ccc(/C=C/c2ccncc2)cc1	14.4	18.0*	7.5	9.0	5.8	-0.6
CN1CC2(Cc3c1ccc1ccccc31)C(=O)OC(C)(C)OC2=O	24.7	-4.0	1.0	-9.2	9.2	x
O=C(CCc1nc2ccccc2c(=O)[nH]1)Nc1ccc(N2CCCCC2)cc1	4.3	11.2*	-1.9	-3.1	-5.2	0.3
CCCC(=O)N1CCN(c2ccc(NC(=O)c3cccs3)cc2Cl)CC1	3.1	16.1*	-3.2	-3.5	-18.7	-0.6
COc1cccc(NCc2cc(=O)oc3cc(-c4ccccc4)c(O)cc23)c1	14.8	3.5	-0.9	1.1	-0.9	x
Cn1c(SCC(=O)c2ccccc2)nnc1-c1cnccn1	16.2	12.8*	-4.8	-6.1	2.9	-1.6
CSc1nnc(-c2cc[n+](C)cc2)n1CCO	21.9	7.6	8.1	5.8	-0.2	x
S=C(NCc1ccc2c(c1)OCO2)NCc1ccc2c(c1)OCO2	10.1	11.7*	7.7	-7.7	-6.1	-0.5
CCSc1nnc(NC(=O)c2cc(C)nc3ccccc23)s1	11.0	11.0*	1.0	-8.9	1.3	1.6
COc1ccc(-c2nc(-c3ccc(O)cc3O)cs2)cc1OC	11.0	13.4*	2.1	7.5	-5.9	1.3
CCc1cccc2c(C(=S)N3CCCC3)c[nH]c12	10.6	14.3*	-0.7	2.5	-17.3	1.1
Cc1cccc2cc(CN(Cc3nnnn3C3CCCCC3)C3CCCC3)c3nnnn3c12	18.2	-0.6	9.2	-19.1	5.2	x
CCOC(=O)C1=C(c2ccccc2)NC(=S)NC1c1cccc([N+](=O)[O-])c1 (stereo not given)	13.9	11.6*	8.2	-2.7	-3.5	-1.4
O=C1OCC2=C1C(c1ccc(Cl)cc1)CC(=O)N2c1ccc(F)cc1 (stereo not given)	2.6	13.6*	4.0	-3.0	0.9	1.8
C=CCNC(=O)/C=C/c1c(F)cccc1Cl	3.5	13.4*	1.7	-5.8	-5.2	-0.2
COc1cc(C)ccc1OCCCCOc1ccccc1C(C)=O	10.1	16.2*	-3.7	-2.3	-10.2	-1.6
Cc1onc(-c2ccccc2Cl)c1C(=O)N1CCOC12CCCCC2	2.8	-0.9	-4.4	-9.9	3.6	x
SMILES	FXIIa inh	Wee1 degr inh	FXIa inh 1536	KLK5 inh	Thrombin inh	Wee1 stab conf
O=C(NCC(c1cccs1)N1CCOCC1)c1ccc(Cl)c([N+](=O)[O-])c1 (stereo not given)	6.5	5.1	9.6	-7.5	-2.1	x
Cc1ccc2nc(NCc3ccccc3)[nH]c2c1	-10.3	17.1*	-7.5	-167.2	-6.2	29.4*
Cc1cc(C)n(C(=O)c2ccc(C)c(S(=O)(=O)N3CCCCC3)c2)n1	-5.6	24.1*	-0.8	-4.5	-5.6	-1.2
CC1CC(C)CN(C(=O)c2ccc3c(c2)N(Cc2ccccc2)CCS3)C1 (stereo not given)	8.5	12.7*	3.8	-50.5	-5.9	0.0
O=C(NCc1ccc2c(c1)OCO2)c1ccc2c(c1)OCO2	0.6	15.6*	-3.8	-2.5	-3.8	-3.5
Cc1ccccc1NC(=O)Cn1nnc(-c2ccc(N3CCOCC3)cc2)n1	1.6	7.5	-3.9	1.0	-5.3	x
CCOC(=O)c1cnc2ccc(OC)cc2c1NCc1ccccc1	10.6	12.7*	7.6	-10.9	-0.4	-0.3
Cc1ccc2c(COC(=O)c3n[nH]c4ccccc34)cc(=O)oc2c1	6.3	13.9*	3.8	-2.5	-8.9	-1.4
COc1ccc(CN(CC2CCC(C(=O)O)CC2)C(=S)Nc2cccc(C)c2)cc1 (stereo not given)	8.3	5.3	-4.1	5.1	0.3	x
Cc1ccc(N(CC(O)Cn2c3ccccc3c3ccccc32)S(C)(=O)=O)cc1 (stereo not given)	0.4	3.5	4.0	-3.1	-1.5	x
CN1/C(=C\C(=O)Nc2cccc(Cl)c2)C(C)(C)c2ccccc21	2.8	19.3*	-2.9	-5.3	0.6	-0.6
CCOC(=O)c1cn(-c2c(C)n(C)n(-c3ccccc3)c2=O)c2c(F)c(F)c(F)cc2c1=O	2.9	-2.4	0.8	0.1	-0.1	x
NNC(=O)c1ccc(COc2ccc3ccccc3c2)cc1	7.6	15.3*	-2.1	-3.1	-2.5	2.7
O=C(NCc1ccc2c(c1)OCO2)c1cc(=O)[nH]c2ccccc12	-0.5	-1.9	-3.7	-3.8	-7.7	x
Cc1nonc1NC(=O)CSc1nc2cc(Cl)ccc2c2c1CCCC2	-3.3	1.1	-7.6	-0.1	-5.0	x
COc1cccc2cc(-c3cn4ccc(C)cc4n3)c(=O)oc12	x	13.8*	x	x	x	2.5
COC(=O)CC1C(=O)NCCN1C(=S)Nc1cccc(C(F)(F)F)c1 (stereo not given)	6.6	4.2	-4.7	0.0	-12.0	x
Cc1cc(C)c2c(N=NN(C)C)[nH]nc2n1	7.3	12.8*	9.2	-20.8	-1.4	-1.0
CC(C)CNc1nc(Oc2ccc(=O)[nH]n2)nc(N2CCOCC2)n1	10.4	1.8	-4.5	-16.3	-0.9	x
COc1cc(C(=O)NC(=S)N(CCc2ccccc2)CCc2ccccc2)cc(OC)c1OC	10.3	0.3	7.3	-4.9	1.0	x
COc1ccc(CN2CCNC(=O)C2CC(=O)NCc2cn3ccc(C)cc3n2)c(OC)c1 (stereo not given)	11.6	-1.4	1.9	x	-1.0	x
O=C(CCC1CCCCC1)Nc1ccccc1C(=O)N1CCOCC1	6.5	0.4	-1.4	x	-0.4	x
COC(=O)c1ccc(-c2ccc(Cl)cc2)nc1C	8.0	8.6	-3.4	-5.2	-1.6	x
CCN(CC)c1ccc(NC(=O)c2ccc(=O)[nH]c2)cc1S(=O)(=O)Nc1ccccc1OC	7.0	-1.9	2.5	-2.1	x	x
Cc1ccccc1-c1noc(-c2ccc(O)cc2)n1	5.3	11.0*	3.9	1.0	-0.9	6.3
CCC(C)c1ccc(NC(=S)NCc2ccccc2OC)cc1 (stereo not given)	3.6	16.5*	-1.8	1.0	-2.2	1.9
Cc1ccc(/C=C/C(=O)c2ccc(O)cc2)cc1	9.4	16.7*	4.5	-4.4	-3.4	-0.4
O=C(O)CNC(=O)CC12CC3CC(CC(C3)C1)C2	17.2	-0.7	-7.9	0.8	0.9	x
